Assays:
[1] = 1-Octanol-water partition coefficient, log P of the compound by spectrophotometer analysis; format: physicochemical
Procedure, shortened: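 Shake-flask partition between 1-octanol and water. Phase-volume ratio and sample amount set so that test-layer absorbance after partitioning fell between 0.2 and 0.9 in a 1-cm cell. The solute was measured by UV spectrophotometry in one layer only, and the other layer was obtained by difference. P = C_octanol/C_water. At least triplicate runs with different sample amounts, log P averaged.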

[2] = 1-Octanol-water partition coefficient, log P of the compound by spectrophotometer analysis corrected for ionization; format: physicochemical
Procedure, shortened: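 Octanol-water log P was measured by the shake-flask method: UV-spectrophotometric assay of one phase, the other by difference, at least triplicate runs with different sample amounts, averaged. The measured log P was then corrected for ionization.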

[3] = Ionization constant, pKa of quinoline nitrogen group of the compound at 1 mM by potentiometric analysis; format: physicochemical
Procedure, shortened: (§1)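 Potentiometric titration of 10⁻³ M test solutions in ethanol (95%)–water mixtures of varying proportion, 100 ml per titration, at 25 ± 0.1 °C under nitrogen with stirring. Titrant added in 0.25-ml aliquots, with stirring and gas stopped for each pH reading. Acidic function titrated with 0.02 N KOH, basic function with 0.02 N HCl. Boiled distilled, deionized water used for dilutions.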

[4] = Ionization constant, pKa of 8-hydroxyl group of the compound at 1 mM by potentiometric analysis; format: physicochemical; procedure, shortened: as §1
[5] = Ionization constant, pKa of substituent at 5th position of the compound at 1 mM by potentiometric analysis; format: physicochemical; procedure, shortened: as §1
[6] = system: Streptococcus mutans; assay: Antibacterial activity against Streptococcus mutans No.6715 assessed as inhibition of bacterial growth after 24 to 48 hrs by spectrophotometric analysis; format: functional; conditions: for MIC: Streptococcus mutans, No.6715
Procedure, shortened: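 S. mutans No. 6715, pure plaque-forming strain; media inoculated with 0.20 ml of a 24-h culture. Incubated anaerobically at 37 °C. Growth was read spectrophotometrically (% T) at 24 and 48 h. Dilution series run in sets of five tubes. MIC (molar) was taken as the lowest drug level whose tubes read above 60% T at 24 h.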

logP [1] | logP [2] | pKa at 1000 µM [3] | pKa at 1000 µM [4] | pKa at 1000 µM [5] | log(1/MIC) [6] | MIC [6] [µM] | SMILES
1 | 1 | 4.93 | 9.53 |  |  |  | OCc1ccc(O)c2ncccc12
 | 2.07 | 4.42 | 7.01 |  |  |  | O=Cc1ccc(O)c2ncccc12
 | 3.29 | 4.43 | 8.31 |  |  |  | Oc1ccc(I)c2cccnc12
 | 1.96 | 4.07 | 7.62 |  |  |  | CC(=O)c1ccc(O)c2ncccc12
2.1 | 2.1 | 4.84 | 9.96 |  |  |  | COc1ccc(O)c2ncccc12
1.06 | 2.37 | 4.47 | 9.46 | 8.66 |  |  | CN(C)Cc1ccc(O)c2ncccc12
1.41 | 4.41 | 4.48 | 9.19 | 9.32 |  |  | CCN(CC)Cc1ccc(O)c2ncccc12
 | 1.82 | 4.3 | 9.25 |  |  |  | N#CCc1ccc(O)c2ncccc12
 |  | 4.72 | 9.46 |  |  |  | COC(=O)Cc1ccc(O)c2ncccc12
 | 2.27 | 4.72 | 9.4 |  |  |  | CCOC(=O)Cc1ccc(O)c2ncccc12
 |  |  |  |  | -0.301 | 2 | Cl.Oc1ccc(Cl)c2cccnc12
 |  |  |  |  | -1.903 | 80 | Cl.O=[N+]([O-])c1ccc(O)c2ncccc12
 |  |  |  |  | -0.602 | 4 | CC(=O)c1ccc(O)c2ncccc12.Cl
 |  |  |  |  | -1.301 | 20 | Cc1ccc(O)c2ncccc12.Cl
 |  |  |  |  | -1.602 | 40 | COc1ccc(O)c2ncccc12.Cl
 |  |  |  |  | -1.602 | 40 | CN(C)Cc1ccc(O)c2ncccc12.Cl
 |  |  |  |  | -1.602 | 40 | CCN(CC)Cc1ccc(O)c2ncccc12.Cl
 |  |  |  |  | -2 | 100 | Cl.OCc1ccc(O)c2ncccc12
 |  |  |  |  | -1.778 | 60 | Cl.N#CCc1ccc(O)c2ncccc12
 |  |  |  |  | -2.903 | 800 | COC(=O)Cc1ccc(O)c2ncccc12.Cl
 |  |  |  |  | -2.903 | 800 | CCOC(=O)Cc1ccc(O)c2ncccc12.Cl
 |  |  |  |  | -0.602 | 4 | Cl.Oc1ccc(I)c2cccnc12
 |  |  |  |  | -0.778 | 6 | Cl.O=Cc1ccc(O)c2ncccc12
2.91 | 2.94 | 3.8 | 8.7 |  |  |  | Oc1ccc(Cl)c2cccnc12 [CLOXYQUIN]
-1.17 | 0.11 | 3.68 | 5.97 |  |  |  | O=[N+]([O-])c1ccc(O)c2ncccc12 [NITROXOLINE]
2.38 | 2.38 | 5.25 | 9.92 |  |  |  | Cc1ccc(O)c2ncccc12 [TILIQUINOL]

SMILES | logP [1] | logP [2] | pKa at 1000 µM [3] | pKa at 1000 µM [4] | pKa at 1000 µM [5] | log(1/MIC) [6] | MIC [6] [µM]
Cl.Oc1cccc2cccnc12 |  |  |  |  |  | -0.301 | 2
Oc1cccc2cccnc12 [OXYQUINOLINE] |  | 1.95 | 5.14 | 9.64 |  |  | 

Source: ChEMBL document CHEMBL3244208, “Quantitative structure-activity relationships for 5-substituted 8-hydroxyquinolines as inhibitors of dental plaque” (J Med Chem, 1977)
